Measurements taken from ChEMBL document CHEMBL5385915 (J Med Chem, 2024).
Converted amounts (≈) assume the structure as drawn. The source made the active and inactive calls. The rule behind the calls is not given here.

Assays:
[1] = system: Mycolicibacterium smegmatis; assay: Antimycobacterial activity against Mycobacterium smegmatis MC(2)155 assessed as reduction in microbial growth incubated for 24 hrs by resazurin dye based assay; assay type: functional
[2] = Lipophilicity, log P of the compound; assay type: physicochemical; details: octanol/water
[3] = system: Mycobacterium tuberculosis; assay: Bactericidal activity against Mycobacterium tuberculosis H37Rv incubated for 6 to 10 days by time kill assay; assay type: functional, organism-based; details: dose <= 96.0 µM, time 6-10 day
How it was run: (§1)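 Time-kill: 2-fold dilutions 96–3 μM in CMM MOD2, 0.1% DMSO vehicle; start 1×10^6 CFU/mL, 37 °C, 200 rpm; sampled days 0, 2, 6, 10, 14; 10-fold dilutions spotted in triplicate on 7H10, counted after 3 weeks; three biological repeats; factorial ANOVA with Tukey post hoc.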

[4] = system: Mycolicibacterium smegmatis; assay: Inhibition of macromolecule biosynthesis in Mycobacterium smegmatis assessed as reduction in incorporation of [3H]-thymidine in DNA at 0.75 times MIC incubated for 36 hrs; assay type: functional, organism-based
[5] = system: Mycolicibacterium smegmatis; assay: Inhibition of macromolecule biosynthesis in Mycobacterium smegmatis assessed as reduction in incorporation of [3H]-leucine in protein at 0.75 times MIC incubated for 36 hrs; assay type: functional, organism-based
[6] = system: Corynebacterium glutamicum; assay: Inhibition of mycolic acid biosynthesis in Corynebacterium glutamicum at 0.5 to 5 times MIC incubated for 6 hrs by TLC based autoradiography analysis; assay type: functional, organism-based
[7] = system: Mycobacterium tuberculosis; assay: Bactericidal activity against Mycobacterium tuberculosis H37Rv assessed as reduction in viable count at 48 uM incubated for 6 days by sytox green staining based flow cytometry analysis; assay type: functional; details: time 6 day
How it was run: (§2)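 H37Rv from time-kill wells (3–96 μM, 0.1% DMSO vehicle) at each time point, stained in quadruplicate 1 h, 37 °C, dark with 20 μM CV-AM and/or 20 μM Sytox Green; fixed 4% formaldehyde 1 h; flow cytometry (405/488 nm lasers); singlets gated by FSC area/height, quadrant gates P1–P4.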

[8] = system: Mycolicibacterium smegmatis; assay: Inhibition of cell wall biosynthesis in Mycobacterium smegmatis assessed as reduction in trehalose monomycolate accumulation at 0.5 to 5 times MIC incubated for 6 hrs in presence of [14C]acetate by MPA staining based TLC analysis; assay type: functional, organism-based
[9] = system: Mycolicibacterium smegmatis; assay: Inhibition of mycolic acid biosynthesis in Mycobacterium smegmatis at 5 times MIC incubated for 12 hrs in presence of [14C]acetate by TLC based autoradiography analysis; assay type: functional, organism-based
[10] = system: Mycobacterium tuberculosis; assay: Bactericidal activity against Mycobacterium tuberculosis H37Rv assessed as reduction in viable count at 96 uM incubated for 10 days by CV-AM staining based flow cytometry analysis; assay type: functional; details: time 10 day; how it was run: as §2
[11] = system: Mycobacterium tuberculosis; assay: Bactericidal activity against Mycobacterium tuberculosis H37Rv assessed as reduction in viable count at 96 uM incubated for 14 days by CV-AM staining based flow cytometry analysis; assay type: functional; details: time 14 day; how it was run: as §2
[12] = system: Corynebacterium glutamicum; assay: Inhibition of mycolic acid biosynthesis in Corynebacterium glutamicum pks13 at 0.5 to 5 times MIC incubated for 6 hrs by TLC based autoradiography analysis; assay type: functional, organism-based
[13] = system: Mycobacterium tuberculosis; assay: Bactericidal activity against Mycobacterium tuberculosis H37Rv assessed as reduction in bacterial count at […] uM incubated for 6 days by time kill assay; assay type: functional; details: time 6 day; how it was run: as §1
[14] = system: Corynebacterium glutamicum; assay: Inhibition of mycolic acid biosynthesis in Corynebacterium glutamicum harboring MmpL3 at 0.5 to 5 times MIC incubated for 6 hrs by TLC based autoradiography analysis; assay type: functional, organism-based
[15] = system: Mycobacterium tuberculosis; assay: Bactericidal activity against Mycobacterium tuberculosis H37Rv assessed as reduction in viable count at 48 uM incubated for 14 days by sytox green staining based flow cytometry analysis; assay type: functional; details: time 14 day; how it was run: as §2
[16] = system: Mycobacterium tuberculosis; assay: Bactericidal activity against Mycobacterium tuberculosis H37Rv assessed as reduction in bacterial count at […] uM incubated for 14 days by time kill assay; assay type: functional; details: time 14 day; how it was run: as §1
[17] = system: Mycolicibacterium smegmatis; assay: Inhibition of cell wall biosynthesis in Mycobacterium smegmatis assessed as reduction in trehalose dimycolate accumulation at 0.5 to 5 times MIC incubated for 6 hrs in presence of [14C]acetate by alpha-napthol staining based TLC analysis; assay type: functional, organism-based
[18] = system: Mycolicibacterium smegmatis; assay: Inhibition of macromolecule biosynthesis in Mycobacterium smegmatis assessed as reduction in incorporation of [3H]-uridine in RNA at 0.75 times MIC incubated for 36 hrs; assay type: functional, organism-based
[19] = system: Mycobacterium tuberculosis; assay: Bactericidal activity against Mycobacterium tuberculosis H37Rv assessed as reduction in viable count at 96 uM incubated for 6 days by CV-AM staining based flow cytometry analysis; assay type: functional; details: time 6 day; how it was run: as §2
[20] = Metabolic stability in mouse hepatocyte assessed as intrinsic clearance measured upto 60 mins […] by LC-MS/MS analysis; assay type: ADME, cell-based; details: hepatocytes, 1 h
How it was run: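 Mouse hepatocytes at 0.5 × 10^6 cells/mL incubated with 1 μM compound at 37 °C, sampled at 0, 10, 20, 30, 45 and 60 min. Disappearance with and without hepatocytes measured by LC-MS/MS; output is mean CLint and t1/2. Duplicate per compound, with up to three species-specific controls.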

[21] = system: Mycolicibacterium smegmatis; assay: Inhibition of macromolecule biosynthesis in Mycobacterium smegmatis assessed as reduction in incorporation of [3H]-diaminopimelic acid in peptidoglycan at 1 times MIC incubated for 6 hrs; assay type: functional, organism-based
[22] = system: Mycobacterium tuberculosis; assay: Bactericidal activity against Mycobacterium tuberculosis H37Rv assessed as reduction in viable count at 96 uM incubated for 14 days by sytox green staining based flow cytometry analysis; assay type: functional, organism-based; details: time 14.0 day; how it was run: as §2
[23] = system: Mycobacterium tuberculosis; assay: Antitubercular activity against drug-sensitive Mycobacterium tuberculosis H37Rv pTYOK assessed as inhibition of bacterial growth measured upto 3 days by luminometer based analysis; assay type: functional; details: 72 h, time <= 3 day
[24] = Efflux ratio of permeability across basolateral to apical side over apical to basolateral side in human Caco-2 cells incubated for 2 hrs by LC-MS/MS analysis; assay type: ADME, cell-based
[25] = system: Mycobacterium tuberculosis; assay: Antitubercular activity against drug-sensitive Mycobacterium tuberculosis H37Rv assessed as inhibition of bacterial growth measured for 7 days by REMA analysis; assay type: functional; details: 168 h, time 7 day
How it was run: (§3)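 REMA: 2-fold dilutions in CMM MOD2 medium, wells inoculated at 1×10^6 CFU/mL, 7 days at 37 °C with 200 rpm agitation; resazurin (0.02% w/v in PBS pH 7.4, 5% Tween 80) then 6 h at room temperature; OD570 vs vehicle; MIC99 by modified Gompertz function; three biological replicates.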

[26] = Metabolic stability in mouse liver microsome assessed as intrinsic clearance measured upto 30 mins in presence of NADPH by LC-MS/MS analysis; assay type: ADME; details: liver microsomes, read-out: CLH
How it was run: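 1 μM compound with 0.5 mg/mL mouse liver microsomes, with or without NADPH (1 mM), 37 °C, sampled at 0, 5, 10, 15 and 30 min. Parent loss followed by LC-MS/MS, giving mean CLint and t1/2. Two replicates per compound; up to three species-specific control compounds included.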

[27] = system: Mycobacterium tuberculosis; assay: Antitubercular activity against Mycobacterium tuberculosis 1192/015 assessed as inhibition of bacterial growth measured for 7 days by REMA analysis; assay type: functional; details: 1192/015, 168 h, time 7 day; how it was run: as §3
[28] = Kinetic solubility in pH 7.4 PBS incubated for 5 mins by UV-spectrophotometry analysis; assay type: physicochemical; details: read-out: Kinetic_solubility
How it was run: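 Compounds from 10 mM DMSO stock diluted in PBS pH 7.4 to a seven-point series (0.2–100 μM), final DMSO 1%, shaken 5 min at 25 °C. Turbidity read by UV at 620 nm; Log_S converted to solubility as S = 10^LogS. Nicardipine control; triplicate.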

[29] = system: Mycolicibacterium smegmatis; assay: Inhibition of cell wall biosynthesis in Mycobacterium smegmatis assessed as formation of cytoplasmic membrane phospholipids at 0.5 to 5 times MIC incubated for 6 hrs in presence of [14C]acetate by TLC based autoradiography analysis; assay type: functional, organism-based
HepG2 [30] = assay: Cytotoxicity against human HepG2 cells assessed as reduction in cell viability incubated for 24 hrs in presence of glucose by MTT assay; assay type: functional, cell-based; details: HepG2, 24 h
[31] = system: Mycobacterium tuberculosis; assay: Bactericidal activity against Mycobacterium tuberculosis H37Rv assessed as reduction in viable count at 48 uM incubated for 6 days by CV-AM staining based flow cytometry analysis; assay type: functional; details: time 6 day; how it was run: as §2
HepG2 [32] = assay: Cytotoxicity against human HepG2 cells assessed as reduction in cell viability incubated for 24 hrs in presence of galactose by MTT assay; assay type: functional, cell-based; details: HepG2, 24 h
[33] = system: Mycobacterium tuberculosis; assay: Bactericidal activity against Mycobacterium tuberculosis H37Rv assessed as reduction in viable count at 48 uM incubated for 14 days by CV-AM staining based flow cytometry analysis; assay type: functional; details: time 14 day; how it was run: as §2
[34] = system: Mycobacterium tuberculosis; assay: Bactericidal activity against Mycobacterium tuberculosis H37Rv assessed as reduction in viable count at 48 uM incubated for 10 days by CV-AM staining based flow cytometry analysis; assay type: functional; details: time 10 day; how it was run: as §2

SMILES: Brc1ccccc1CN1[C@H](CN2CCCC2)C[C@@H]1c1ccccc1 (racemic)
- MIC99 [1]: 30.5 µM
- logP [2]: 4.84

SMILES: Clc1cc(Cl)cc([C@H]2C[C@@H](CN3CCCC3)N2Cc2ccccc2Br)c1 (racemic)
- MIC99 [1]: 14 µM
- logP [2]: 6.05

SMILES: COCCNC[C@@H]1C[C@H](c2ccc(OC(F)(F)F)cc2)N1Cc1ccccc1OC(F)(F)F (racemic)
- MIC99 [1]: 29 µM
- logP [2]: 6.1

SMILES: CNC[C@@H]1C[C@H](c2ccc(OC(F)(F)F)cc2)N1Cc1ccccc1OC(F)(F)F (racemic)
- Activity [3]: Dose-Dependent Effect
- inhibition [4]: inactive
- inhibition [5]: inactive
- inhibition [6]: Active
- Activity [7]: 0.027%
- inhibition [8]: Active
- inhibition [9]: Active
- Activity [10]: 0.08%
- Activity [11]: 0.011%
- inhibition [12]: Active
- Activity [13]: 3.28 log10CFU/ml
- inhibition [14]: Active
- Activity [15]: 0.068%
- Activity [16]: 3.99 log10CFU/ml
- inhibition [17]: Active
- inhibition [18]: inactive
- logP [2]: 6.14
- Activity [19]: 0.043%
- intrinsic clearance (CLint) [20]: < 60 µL/min/mg
- inhibition [21]: Active
- Activity [22]: Active

SMILES: C#CCNC[C@@H]1C[C@H](c2cc(Br)cc(Br)c2)N1Cc1ccccc1Br (racemic)
- MIC99 [1]: 100 µM
- logP [2]: 5.82

SMILES: CC(C)NC[C@@H]1C[C@H](c2ccccc2)N1Cc1ccccc1OC(F)(F)F (racemic)
- MIC99 [1]: 87 µM
- logP [2]: 5.49

SMILES: FC(F)(F)c1cc([C@H]2C[C@@H](CN3CCCC3)N2Cc2ccccc2Br)cc(C(F)(F)F)c1 (racemic)
- MIC50 [23]: 6.9 µM (≈ 3.6 µg/mL)
- efflux ratio at 2 h [24]: < 1
- MIC99 [25]: 3.3 µM (≈ 1.72 µg/mL)
- MIC99 [1]: 26 µM
- inhibition [12]: Active
- inhibition [14]: Active
- microsomal CLint [26]: > 150 µL/min/mg
- logP [2]: 6.6
- intrinsic clearance (CLint) [20]: < 60 µL/min/mg
- MIC99 [27]: 19.1 µM (≈ 9.96 µg/mL)

SMILES: CN(C)C[C@@H]1C[C@H](c2cc(Br)cc(Br)c2)N1Cc1ccccc1Br (racemic)
- MIC99 [1]: 80 µM
- logP [2]: 5.97

SMILES: FC(F)(F)Oc1ccc([C@H]2C[C@@H](CN3CCCC3)N2Cc2ccccc2OC(F)(F)F)cc1 (racemic)
- efflux ratio at 2 h [24]: < 1
- inhibition [12]: Active
- inhibition [14]: Active
- microsomal CLint [26]: > 150 µL/min/mg
- logP [2]: 6.93
- solubility kinetic at 5 min [28]: 7 µM (≈ 3.32 µg/mL)
- intrinsic clearance (CLint) [20]: < 60 µL/min/mg

SMILES: COc1ccc([C@H]2C[C@@H](CN3CCCC3)N2Cc2ccccc2Br)cc1 (racemic)
- logP [2]: 4.68

SMILES: CC(C)NC[C@@H]1C[C@H](c2ccc(OC(F)(F)F)cc2)N1Cc1ccccc1OC(F)(F)F (racemic)
- MIC99 [1]: 23 µM
- logP [2]: 6.92

SMILES: Brc1cc(Br)cc([C@H]2C[C@@H](CN3CCCC3)N2Cc2ccccc2Br)c1 (racemic)
- inhibition [29]: Active
- IC50 (HepG2 [30]): > 100 µM
- Activity [31]: 0.067%
- Activity [3]: Dose-Dependent Effect
- IC50 (HepG2 [32]): > 100 µM
- inhibition [12]: Active
- Activity [33]: 0.066%
- Activity [13]: 0.79 log10CFU/ml
- inhibition [14]: Active
- microsomal CLint [26]: > 150 µL/min/mg
- Activity [16]: 1.9 log10CFU/ml
- Activity [34]: 0.065%
- intrinsic clearance (CLint) [20]: < 60 µL/min/mg
- Activity [22]: Active

SMILES: FC(F)(F)c1ccc(C2CCN(C[C@@H]3C[C@H](c4ccccc4)N3Cc3ccccc3Br)CC2)cc1 (racemic)
- MIC99 [1]: 100 µM
- logP [2]: 7.58

SMILES: CC(C)NC[C@@H]1C[C@H](c2ccc(OC(F)(F)F)cc2)N1Cc1ccccc1Br (racemic)
- MIC99 [1]: 23 µM
- logP [2]: 6.26

SMILES: CC(C)NC[C@@H]1C[C@H](c2ccccc2)N1Cc1ccccc1Br (racemic)
- MIC99 [1]: 94 µM
- logP [2]: 4.82

SMILES: FC(F)(F)Oc1ccc(C2CCN(C[C@@H]3C[C@H](c4ccccc4)N3Cc3ccccc3Br)CC2)cc1 (racemic)
- MIC99 [1]: 100 µM
- logP [2]: 8.14
